Laboratory results as given in ChEMBL document CHEMBL1137618, “Synthesis and structure-activity relationship studies of 3,6-diazabicyclo[3.2.0]heptanes as novel alpha4beta2 nicotinic acetylcholine receptor selective agonists” (J Med Chem, 2007).

Tests used:
[1] = biological target: T1, Neuronal acetylcholine receptor; alpha4/beta2 (Homo sapiens, UniProt P17787+P43681); experiment: Agonist activity at recombinant human alpha-4-beta-2 nAChR expressed in HEK293 cells assessed as induction of calcium influx by FLIPR assay relative to nicotine; type: functional, cell-based
How it was run: (§1)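 HEK-293 lines stably expressing human α4β2 or α3β4 nAChR, grown 24-48 h at 37 °C on poly-D-lysine in DMEM/10% FBS. Loaded with 2-4 µM Fluo-4 AM for ~0.75-1 h at room temperature in the dark, in NMDG Ringer pH 7.4. Serial log dilutions added, then peak calcium fluorescence read on FLIPR after buffer-blank subtraction.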

[2] = biological target: T2, Neuronal acetylcholine receptor; alpha3/beta4 (Homo sapiens, UniProt P30926+P32297); experiment: Agonist activity at recombinant human alpha3beta4 nAChR expressed in HEK293 cells assessed as induction of calcium influx by FLIPR assay relative to nicotine; type: functional, cell-based; how it was run: as §1
[3] = biological target: T1, Neuronal acetylcholine receptor; alpha4/beta2; experiment: Agonist activity at recombinant human alpha-4-beta-2 nAChR expressed in HEK293 cells assessed as induction of calcium influx by FLIPR assay; type: functional, cell-based
[4] = Displacement of [3H]cytisine from neuronal nicotinic acetylcholine receptor in rat brain membrane; type: cell membranes
[5] = biological target: T2, Neuronal acetylcholine receptor; alpha3/beta4; experiment: Agonist activity at recombinant human alpha-3-beta-4 nAChR expressed in HEK293 cells assessed as induction of calcium influx by FLIPR assay; type: functional, cell-based

T2 sequence (P30926 whole entry): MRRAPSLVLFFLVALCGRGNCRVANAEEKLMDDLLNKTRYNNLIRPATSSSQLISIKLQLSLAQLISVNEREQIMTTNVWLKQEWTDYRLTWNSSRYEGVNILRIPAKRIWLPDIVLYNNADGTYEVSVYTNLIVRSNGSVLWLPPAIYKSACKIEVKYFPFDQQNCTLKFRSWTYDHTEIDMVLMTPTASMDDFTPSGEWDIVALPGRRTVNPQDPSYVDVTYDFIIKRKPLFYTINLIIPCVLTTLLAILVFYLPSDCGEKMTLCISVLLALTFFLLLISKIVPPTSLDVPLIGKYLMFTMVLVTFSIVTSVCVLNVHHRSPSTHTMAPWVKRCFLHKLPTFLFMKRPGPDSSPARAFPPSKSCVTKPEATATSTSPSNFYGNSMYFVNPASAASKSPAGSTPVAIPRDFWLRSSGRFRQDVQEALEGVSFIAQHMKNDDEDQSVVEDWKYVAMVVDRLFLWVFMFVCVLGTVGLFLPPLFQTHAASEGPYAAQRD
T2 sequence (P32297 whole entry): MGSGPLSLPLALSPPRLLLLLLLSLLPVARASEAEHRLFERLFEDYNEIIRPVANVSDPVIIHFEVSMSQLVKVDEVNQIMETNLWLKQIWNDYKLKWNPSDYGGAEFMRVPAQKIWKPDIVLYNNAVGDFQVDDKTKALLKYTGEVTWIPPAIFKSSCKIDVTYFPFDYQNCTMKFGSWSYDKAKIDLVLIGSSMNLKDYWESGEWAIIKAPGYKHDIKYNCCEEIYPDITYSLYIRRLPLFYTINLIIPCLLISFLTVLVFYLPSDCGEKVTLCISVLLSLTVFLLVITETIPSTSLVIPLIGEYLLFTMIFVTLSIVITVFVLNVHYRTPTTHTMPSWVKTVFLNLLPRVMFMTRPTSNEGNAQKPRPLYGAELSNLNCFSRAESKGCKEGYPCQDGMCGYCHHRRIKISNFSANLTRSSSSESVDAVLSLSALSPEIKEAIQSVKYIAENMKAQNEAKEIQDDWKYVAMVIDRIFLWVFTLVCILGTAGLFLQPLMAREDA
T1 sequence (P17787 whole entry): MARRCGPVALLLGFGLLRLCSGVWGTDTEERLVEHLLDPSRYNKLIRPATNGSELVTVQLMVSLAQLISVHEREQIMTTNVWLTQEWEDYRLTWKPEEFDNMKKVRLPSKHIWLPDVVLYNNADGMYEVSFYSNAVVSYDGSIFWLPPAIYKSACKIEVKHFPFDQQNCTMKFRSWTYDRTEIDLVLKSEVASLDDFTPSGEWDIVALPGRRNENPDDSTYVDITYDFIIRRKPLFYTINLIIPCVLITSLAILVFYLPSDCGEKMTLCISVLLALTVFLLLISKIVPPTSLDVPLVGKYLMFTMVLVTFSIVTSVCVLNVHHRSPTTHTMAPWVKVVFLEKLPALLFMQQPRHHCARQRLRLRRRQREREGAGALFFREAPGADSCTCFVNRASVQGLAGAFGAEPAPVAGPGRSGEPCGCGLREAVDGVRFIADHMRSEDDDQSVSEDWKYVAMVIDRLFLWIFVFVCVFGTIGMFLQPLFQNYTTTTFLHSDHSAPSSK
T1 sequence (P43681 whole entry): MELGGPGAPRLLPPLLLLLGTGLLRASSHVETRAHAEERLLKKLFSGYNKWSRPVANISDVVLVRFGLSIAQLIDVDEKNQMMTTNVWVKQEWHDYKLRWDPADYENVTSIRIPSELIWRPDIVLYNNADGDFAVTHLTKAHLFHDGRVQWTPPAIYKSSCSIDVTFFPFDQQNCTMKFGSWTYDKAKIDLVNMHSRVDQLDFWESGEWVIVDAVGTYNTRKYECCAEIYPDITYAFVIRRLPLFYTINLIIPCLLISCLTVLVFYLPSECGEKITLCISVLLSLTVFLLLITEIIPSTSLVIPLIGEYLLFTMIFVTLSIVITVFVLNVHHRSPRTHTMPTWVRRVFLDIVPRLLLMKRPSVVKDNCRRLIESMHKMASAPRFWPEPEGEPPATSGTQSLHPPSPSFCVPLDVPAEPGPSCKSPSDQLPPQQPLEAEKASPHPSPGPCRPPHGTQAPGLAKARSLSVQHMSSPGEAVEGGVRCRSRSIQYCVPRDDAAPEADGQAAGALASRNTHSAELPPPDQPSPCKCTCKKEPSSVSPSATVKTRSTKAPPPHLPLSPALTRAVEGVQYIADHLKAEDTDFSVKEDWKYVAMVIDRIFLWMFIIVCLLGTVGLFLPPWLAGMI

Compound c1cncc(N2C[C@@H]3CN[C@@H]3C2)c1 has an Activity [1] of 122%, an Activity [2] of 90% and an EC50 ([3]; read-out: EC50) of 1600 nM. The Ki [4] was 1.2 nM, the “Log Ki” value [4] was -8.92 and the EC50 ([5]; read-out: EC50) was 6100 nM.

For N#Cc1cc(N2C[C@H]3CNC[C@H]32)c[n+]([O-])c1, the Activity [1] was 69%, the Activity [2] was under 10% and the EC50 ([3]; read-out: EC50) was 7500 nM. For the same compound, the EC50 ([3]; read-out: Log EC50 (converted)) was 4570 nM, the Ki [4] was 18.6 nM and the “Log Ki” value [4] was -7.74.

Compound Clc1cc(N2C[C@H]3CNC[C@H]32)cnc1Cl has an Activity [1] of 117%, an Activity [2] of 92% and an EC50 ([3]; read-out: EC50) of 300 nM. The EC50 ([3]; read-out: Log EC50 (converted)) was 263 nM, the Ki [4] was 0.3 nM and the “Log Ki” value [4] was -9.55. The EC50 ([5]; read-out: EC50) was 1000 nM.

Work on Clc1ccc(N2C[C@H]3CN[C@H]3C2)cn1 yielded an Activity [1] of 126%, an Activity [2] of 105% and an EC50 ([3]; read-out: EC50) of 30 nM. The EC50 ([3]; read-out: Log EC50 (converted)) was 24.5 nM, the Ki [4] was 0.2 nM and the “Log Ki” value [4] was -9.77. The EC50 ([5]; read-out: EC50) was 400 nM and the EC50 ([5]; read-out: Log EC50 (converted)) was 34.7 nM.

For c1cncc(N2C[C@@H]3CNC[C@@H]32)c1, the Activity [1] was 101%, the Activity [2] was 97% and the EC50 ([3]; read-out: EC50) was 2800 nM. For the same compound, the EC50 ([3]; read-out: Log EC50 (converted)) was 2690 nM, the Ki [4] was 0.7 nM and the “Log Ki” value [4] was -9.15. It also gave an EC50 ([5]; read-out: EC50) of 9700 nM.

With NC(=O)c1cc(N2C[C@H]3CNC[C@H]32)cnc1Br the Activity [1] was 155%, the Activity [2] was 88% and the EC50 ([3]; read-out: EC50) was 1100 nM. The Ki [4] was 6.5 nM, the “Log Ki” value [4] was -8.19 and the EC50 ([5]; read-out: EC50) was 21200 nM. For the same compound, the EC50 ([5]; read-out: Log EC50 (converted)) was 20900 nM.

c1cncc(N2C[C@H]3CNC[C@H]32)c1 showed an Activity [1] of 116%, an Activity [2] of 62% and an EC50 ([3]; read-out: EC50) of 1900 nM. The EC50 ([3]; read-out: Log EC50 (converted)) was 1820 nM, the Ki [4] was 1.3 nM and the “Log Ki” value [4] was -8.88. It also gave an EC50 ([5]; read-out: EC50) of 2940 nM and an EC50 ([5]; read-out: Log EC50 (converted)) of 29500 nM.

N=C(NO)c1cncc(N2C[C@H]3CNC[C@H]32)c1 gave an Activity [1] of 76%, an Activity [2] of under 10% and an EC50 ([3]; read-out: EC50) of 7200 nM. The EC50 ([3]; read-out: Log EC50 (converted)) was 6760 nM, the Ki [4] was 29.1 nM and the “Log Ki” value [4] was -7.54.

Clc1cc(N2C[C@H]3CN[C@H]3C2)cnc1Cl showed an Activity [1] of 162%, an Activity [2] of 98% and an EC50 ([3]; read-out: EC50) of 400 nM. For the same compound, the EC50 ([3]; read-out: Log EC50 (converted)) was 41.7 nM, the Ki [4] was 0.04 nM and the “Log Ki” value [4] was -10.4. It also gave an EC50 ([5]; read-out: EC50) of 50 nM.

Cc1cncc(N2C[C@@H]3CNC[C@@H]32)c1 showed an Activity [1] of 68%, an Activity [2] of 74% and an EC50 ([3]; read-out: EC50) of 10400 nM. The Ki [4] was 1.1 nM, the “Log Ki” value [4] was -8.94 and the EC50 ([5]; read-out: EC50) was 16900 nM.

In the case of Cc1cncc(N2C[C@@H]3CN[C@@H]3C2)c1, the Activity [1] is reported as 76%, the Activity [2] is reported as 74% and the EC50 ([3]; read-out: EC50) is reported as 39900 nM. The EC50 ([3]; read-out: Log EC50 (converted)) was 30900 nM, the Ki [4] was 2.5 nM and the “Log Ki” value [4] was -8.61. For the same compound, the EC50 ([5]; read-out: EC50) was 8000 nM and the EC50 ([5]; read-out: Log EC50 (converted)) was 33100 nM.

For Cc1cc(N2C[C@H]3CN[C@H]3C2)cnc1C, the Activity [1] was 124%, the Activity [2] was 96% and the EC50 ([3]; read-out: EC50) was 200 nM. The Ki [4] was 0.3 nM, the “Log Ki” value [4] was -9.59 and the EC50 ([5]; read-out: EC50) was 3300 nM.

With Cc1cc(N2C[C@H]3CNC[C@H]32)cnc1C the Activity [1] was 85%, the Activity [2] was 86% and the EC50 ([3]; read-out: EC50) was 2100 nM. The Ki [4] was 8 nM, the “Log Ki” value [4] was -8.1 and the EC50 ([5]; read-out: EC50) was 4200 nM.

Work on Clc1cc(N2C[C@@H]3CN[C@@H]3C2)cnc1Br yielded an Activity [1] of 108%, an Activity [2] of 92% and an EC50 ([3]; read-out: EC50) of 400 nM. For the same compound, the Ki [4] was 0.2 nM, the “Log Ki” value [4] was -9.62 and the EC50 ([5]; read-out: EC50) was 600 nM.

COc1cc(N2C[C@@H]3CN[C@@H]3C2)cnc1Br gave an Activity [1] of 64%, an Activity [2] of 72% and an EC50 ([3]; read-out: EC50) of 2200 nM. The Ki [4] was 1.9 nM, the “Log Ki” value [4] was -8.71 and the EC50 ([5]; read-out: EC50) was 4000 nM.

With Brc1cc(N2C[C@@H]3CN[C@@H]3C2)cnc1Br the Activity [1] was 122%, the Activity [2] was 90% and the EC50 ([3]; read-out: EC50) was 1200 nM. The Ki [4] was 0.3 nM, the “Log Ki” value [4] was -9.52 and the EC50 ([5]; read-out: EC50) was 1300 nM.

Cc1ncc(N2C[C@@H]3CN[C@@H]3C2)cc1C#N showed an Activity [1] of 119%, an Activity [2] of 94% and an EC50 ([3]; read-out: EC50) of 800 nM. The EC50 ([3]; read-out: Log EC50 (converted)) was 724 nM, the Ki [4] was 0.6 nM and the “Log Ki” value [4] was -9.2. The EC50 ([5]; read-out: EC50) was 900 nM.

Compound Cc1cc(N2C[C@@H]3CNC[C@@H]32)cnc1C has an Activity [1] of 83%, an Activity [2] of 78% and an EC50 ([3]; read-out: EC50) of 1500 nM. For the same compound, the Ki [4] was 3.1 nM, the “Log Ki” value [4] was -8.51 and the EC50 ([5]; read-out: EC50) was 12300 nM. The EC50 ([5]; read-out: Log EC50 (converted)) was 12000 nM.

COc1cncc(N2C[C@H]3CN[C@H]3C2)c1 showed an Activity [1] of 130%, an Activity [2] of 99% and an EC50 ([3]; read-out: EC50) of 1000 nM. For the same compound, the Ki [4] was 0.1 nM, the “Log Ki” value [4] was -9.96 and the EC50 ([5]; read-out: EC50) was 1000 nM.

Cc1cc(N2C[C@@H]3CN[C@@H]3C2)cnc1Cl gave an Activity [1] of 134%, an Activity [2] of 100% and an EC50 ([3]; read-out: EC50) of 300 nM. The Ki [4] was 0.08 nM, the “Log Ki” value [4] was -10.1 and the EC50 ([5]; read-out: EC50) was 700 nM.

N#Cc1cc(N2C[C@@H]3CN[C@@H]3C2)cnc1Br gave an Activity [1] of 146%, an Activity [2] of 91% and an EC50 ([3]; read-out: EC50) of 800 nM. For the same compound, the Ki [4] was 0.3 nM, the “Log Ki” value [4] was -9.51 and the EC50 ([5]; read-out: EC50) was 600 nM.
